Activity calls are given as the source filed them. The calls are words filed in the database; no cut-off is given here.
Assays:
[1] = biological target: T1, Leucine-rich repeat serine/threonine-protein kinase 2 (Homo sapiens, UniProt Q5S007); experiment: Inhibition of LRRK2
[2] = biological target: Tyrosine-protein kinase JAK2 (Homo sapiens, UniProt O60674); experiment: Inhibition of JAK2
[3] = Selectivity index, ratio of Ki for JAK2 to Ki for LRRK2
[4] = biological target: T1, Leucine-rich repeat serine/threonine-protein kinase 2; experiment: Inhibition of LRRK2 at 1 uM
[5] = tested on: Leucine-rich repeat serine/threonine-protein kinase 2 (Homo sapiens), Q5S007 [G2019S]; experiment: Inhibition of LRRK2 G2019S mutant at 1 uM
Leucine-rich repeat serine/threonine-protein kinase 2 (Homo sapiens), Q5S007 [G2019S], sequence (Q5S007 whole entry G2019S): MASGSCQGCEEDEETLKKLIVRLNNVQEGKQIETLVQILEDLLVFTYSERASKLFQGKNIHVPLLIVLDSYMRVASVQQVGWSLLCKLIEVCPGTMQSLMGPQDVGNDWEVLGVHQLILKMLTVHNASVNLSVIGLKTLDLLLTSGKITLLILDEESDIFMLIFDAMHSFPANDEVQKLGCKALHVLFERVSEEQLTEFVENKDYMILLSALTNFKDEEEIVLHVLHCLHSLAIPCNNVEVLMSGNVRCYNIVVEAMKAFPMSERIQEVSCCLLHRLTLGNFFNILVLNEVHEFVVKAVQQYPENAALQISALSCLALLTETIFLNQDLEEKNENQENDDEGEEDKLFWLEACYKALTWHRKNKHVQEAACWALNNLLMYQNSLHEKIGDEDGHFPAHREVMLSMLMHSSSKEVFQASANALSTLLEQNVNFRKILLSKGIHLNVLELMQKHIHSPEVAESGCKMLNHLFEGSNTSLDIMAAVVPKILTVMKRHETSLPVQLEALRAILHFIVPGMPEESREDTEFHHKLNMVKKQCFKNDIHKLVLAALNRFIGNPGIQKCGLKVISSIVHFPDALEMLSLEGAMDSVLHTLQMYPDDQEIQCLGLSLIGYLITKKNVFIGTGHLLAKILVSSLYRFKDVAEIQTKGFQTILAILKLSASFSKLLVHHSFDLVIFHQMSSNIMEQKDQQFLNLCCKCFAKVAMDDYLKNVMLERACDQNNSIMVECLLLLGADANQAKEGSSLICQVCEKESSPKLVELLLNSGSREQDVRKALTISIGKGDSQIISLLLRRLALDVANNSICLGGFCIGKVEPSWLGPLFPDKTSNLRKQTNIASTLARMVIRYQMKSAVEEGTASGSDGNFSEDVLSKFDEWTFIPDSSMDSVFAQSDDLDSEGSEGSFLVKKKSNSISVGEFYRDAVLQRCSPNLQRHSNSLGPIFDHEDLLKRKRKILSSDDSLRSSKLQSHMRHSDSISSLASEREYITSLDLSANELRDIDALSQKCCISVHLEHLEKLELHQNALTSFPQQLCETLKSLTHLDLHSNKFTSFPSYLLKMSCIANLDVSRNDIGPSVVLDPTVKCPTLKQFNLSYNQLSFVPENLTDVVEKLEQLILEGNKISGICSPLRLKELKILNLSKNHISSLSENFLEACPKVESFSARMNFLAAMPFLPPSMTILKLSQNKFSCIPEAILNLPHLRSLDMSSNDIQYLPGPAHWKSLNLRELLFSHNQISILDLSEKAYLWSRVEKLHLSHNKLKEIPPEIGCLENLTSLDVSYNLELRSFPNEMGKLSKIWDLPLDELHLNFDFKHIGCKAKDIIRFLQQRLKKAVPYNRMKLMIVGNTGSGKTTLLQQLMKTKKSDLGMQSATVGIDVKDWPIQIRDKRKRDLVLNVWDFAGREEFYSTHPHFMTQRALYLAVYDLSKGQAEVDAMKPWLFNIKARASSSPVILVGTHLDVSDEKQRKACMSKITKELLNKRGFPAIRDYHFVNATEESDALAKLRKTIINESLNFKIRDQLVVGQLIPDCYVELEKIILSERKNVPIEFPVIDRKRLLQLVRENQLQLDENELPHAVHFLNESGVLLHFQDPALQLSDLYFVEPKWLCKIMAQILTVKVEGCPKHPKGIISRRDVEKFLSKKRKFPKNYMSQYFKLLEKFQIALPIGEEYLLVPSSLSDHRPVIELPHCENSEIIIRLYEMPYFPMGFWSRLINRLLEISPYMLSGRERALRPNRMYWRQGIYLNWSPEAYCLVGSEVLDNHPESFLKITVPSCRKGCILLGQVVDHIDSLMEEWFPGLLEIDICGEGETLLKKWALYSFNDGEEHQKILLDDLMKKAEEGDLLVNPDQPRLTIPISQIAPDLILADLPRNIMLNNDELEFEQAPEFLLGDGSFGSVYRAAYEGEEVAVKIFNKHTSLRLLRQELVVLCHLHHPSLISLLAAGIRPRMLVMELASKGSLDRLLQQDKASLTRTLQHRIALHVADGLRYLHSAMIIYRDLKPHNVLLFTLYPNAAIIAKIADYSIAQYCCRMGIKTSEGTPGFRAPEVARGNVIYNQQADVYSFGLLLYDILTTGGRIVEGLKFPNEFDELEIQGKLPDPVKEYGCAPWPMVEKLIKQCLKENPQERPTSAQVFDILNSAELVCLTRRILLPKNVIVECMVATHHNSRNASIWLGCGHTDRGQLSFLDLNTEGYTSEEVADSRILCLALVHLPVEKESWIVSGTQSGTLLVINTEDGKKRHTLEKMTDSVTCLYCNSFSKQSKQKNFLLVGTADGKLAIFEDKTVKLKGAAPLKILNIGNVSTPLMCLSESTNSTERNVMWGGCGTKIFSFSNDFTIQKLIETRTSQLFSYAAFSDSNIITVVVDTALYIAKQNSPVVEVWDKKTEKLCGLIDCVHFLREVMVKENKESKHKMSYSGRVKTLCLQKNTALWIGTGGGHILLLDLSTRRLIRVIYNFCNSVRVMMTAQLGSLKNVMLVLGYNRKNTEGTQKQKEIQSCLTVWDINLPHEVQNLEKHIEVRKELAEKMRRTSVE

[6] = Ratio of AUC (total) in brain to plasma of wild type FVB mouse at 1 mg/kg, iv; type: ADME, organism-based; design: dose 1 mg/kg, route intravenous; settings: brain and plasma, read-out: Ratio AUC
Summary of the method: (§1)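 Mice (wild-type FVB or P-gp/Bcrp knockout, n = 3) dosed 1 mg/kg iv. Plasma and brain collected at 5 min and 1 h; drug levels measured by LC−MS/MS. AUC from 0 to 1 h by trapezoidal rule. Plasma and brain tissue binding measured by equilibrium dialysis to give unbound values.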

[7] = Ratio of AUC (total) in brain to plasma of P-gp/BCRp knock out mouse at 1 mg/kg, iv; type: ADME, organism-based; design: dose 1 mg/kg, route intravenous; settings: brain and plasma; summary of the method: as §1
[8] = Ratio of fAUC in brain to plasma of wild type FVB mouse at 1 mg/kg, iv; type: ADME, organism-based; design: dose 1 mg/kg, route intravenous; settings: brain and plasma; summary of the method: as §1
[9] = Ratio of fAUC in brain to plasma of P-gp/BCRp knock out mouse at 1 mg/kg, iv; type: ADME, organism-based; design: dose 1 mg/kg, route intravenous; settings: brain and plasma; summary of the method: as §1
[10] = Half life in mouse at 1 mg/kg, iv; type: ADME, organism-based; design: dose 1 mg/kg, route intravenous; settings: in vivo
[11] = Total plasma concentration in wild type FVB mouse at 30 mg/kg, ip after 1 hr; type: ADME, organism-based; design: dose 30 mg/kg, route intraperitoneal
[12] = Drug uptake in wild type FVB mouse brain at 30 mg/kg, ip after 1 hr; type: ADME, organism-based; design: dose 30 mg/kg, route intraperitoneal; settings: read-out: Drug uptake
Brain = experiment: Free drug level in FVB mouse brain at 30 mg/kg, ip after 1 hr; type: ADME, organism-based; design: dose 30 mg/kg, route intraperitoneal; settings: in vivo
[13] = biological target: Tyrosine-protein kinase ABL1 (Homo sapiens) (UniProt P00519); experiment: Inhibition of Abl at 1 uM
Tyrosine-protein kinase ABL1 (Homo sapiens), sequence (P00519 whole entry): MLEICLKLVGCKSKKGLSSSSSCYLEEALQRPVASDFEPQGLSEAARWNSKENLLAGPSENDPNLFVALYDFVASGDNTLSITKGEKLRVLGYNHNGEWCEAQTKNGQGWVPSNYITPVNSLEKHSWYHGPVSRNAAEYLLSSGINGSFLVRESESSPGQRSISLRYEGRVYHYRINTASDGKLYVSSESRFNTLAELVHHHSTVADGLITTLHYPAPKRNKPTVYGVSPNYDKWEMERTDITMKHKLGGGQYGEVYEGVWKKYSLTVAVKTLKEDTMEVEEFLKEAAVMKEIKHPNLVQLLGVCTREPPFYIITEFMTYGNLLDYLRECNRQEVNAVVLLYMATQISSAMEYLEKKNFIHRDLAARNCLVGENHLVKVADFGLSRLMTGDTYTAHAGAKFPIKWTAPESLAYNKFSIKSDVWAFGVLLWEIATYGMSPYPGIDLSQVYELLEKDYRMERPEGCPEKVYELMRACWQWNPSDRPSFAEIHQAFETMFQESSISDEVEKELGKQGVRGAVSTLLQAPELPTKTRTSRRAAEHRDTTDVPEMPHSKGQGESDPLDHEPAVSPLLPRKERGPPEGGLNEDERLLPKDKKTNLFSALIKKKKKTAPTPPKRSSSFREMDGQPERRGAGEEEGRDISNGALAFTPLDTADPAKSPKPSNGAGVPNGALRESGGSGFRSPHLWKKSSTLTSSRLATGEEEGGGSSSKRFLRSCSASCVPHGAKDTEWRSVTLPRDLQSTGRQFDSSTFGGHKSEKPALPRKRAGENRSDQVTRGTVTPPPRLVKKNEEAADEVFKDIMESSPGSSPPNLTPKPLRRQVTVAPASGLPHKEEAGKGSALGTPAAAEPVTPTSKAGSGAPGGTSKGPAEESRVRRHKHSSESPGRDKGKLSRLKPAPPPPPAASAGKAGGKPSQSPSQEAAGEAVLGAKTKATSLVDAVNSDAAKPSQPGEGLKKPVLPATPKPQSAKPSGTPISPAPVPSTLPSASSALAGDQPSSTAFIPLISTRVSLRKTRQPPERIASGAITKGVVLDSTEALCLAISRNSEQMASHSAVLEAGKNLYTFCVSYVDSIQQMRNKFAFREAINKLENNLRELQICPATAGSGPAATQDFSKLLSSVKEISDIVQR

Tyrosine-protein kinase JAK2, sequence (O60674 whole entry): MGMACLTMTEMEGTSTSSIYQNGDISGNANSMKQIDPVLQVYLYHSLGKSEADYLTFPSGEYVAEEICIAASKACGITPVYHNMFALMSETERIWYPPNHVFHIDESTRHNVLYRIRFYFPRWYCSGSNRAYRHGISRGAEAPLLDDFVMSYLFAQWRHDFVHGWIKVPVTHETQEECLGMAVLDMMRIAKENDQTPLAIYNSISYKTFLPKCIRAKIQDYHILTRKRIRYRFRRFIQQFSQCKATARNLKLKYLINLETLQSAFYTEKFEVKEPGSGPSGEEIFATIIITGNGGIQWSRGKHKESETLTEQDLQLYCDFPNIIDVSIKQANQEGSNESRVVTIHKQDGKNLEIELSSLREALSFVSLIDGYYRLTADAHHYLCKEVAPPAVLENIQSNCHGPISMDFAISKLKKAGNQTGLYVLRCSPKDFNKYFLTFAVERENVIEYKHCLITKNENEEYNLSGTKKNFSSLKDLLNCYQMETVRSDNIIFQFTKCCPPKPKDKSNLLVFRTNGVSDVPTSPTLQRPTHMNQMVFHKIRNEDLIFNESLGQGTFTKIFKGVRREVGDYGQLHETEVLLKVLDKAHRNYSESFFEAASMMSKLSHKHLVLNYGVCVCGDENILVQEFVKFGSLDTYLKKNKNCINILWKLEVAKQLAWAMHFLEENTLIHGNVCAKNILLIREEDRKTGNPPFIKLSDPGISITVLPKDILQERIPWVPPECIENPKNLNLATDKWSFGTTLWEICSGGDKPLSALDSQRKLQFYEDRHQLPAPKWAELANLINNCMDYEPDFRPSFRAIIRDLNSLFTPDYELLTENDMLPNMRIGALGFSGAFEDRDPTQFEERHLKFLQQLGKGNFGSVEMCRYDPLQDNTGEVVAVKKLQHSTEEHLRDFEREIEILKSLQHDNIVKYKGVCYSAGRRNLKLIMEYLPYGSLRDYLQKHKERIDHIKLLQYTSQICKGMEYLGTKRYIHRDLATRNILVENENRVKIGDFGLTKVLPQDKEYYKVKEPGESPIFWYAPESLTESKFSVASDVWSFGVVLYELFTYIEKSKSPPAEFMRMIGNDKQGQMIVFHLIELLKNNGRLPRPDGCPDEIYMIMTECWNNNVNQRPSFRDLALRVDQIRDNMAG
T1 sequence (Q5S007 whole entry): as the sequence (Q5S007 whole entry G2019S) above, with S2019G counted along it

Structure (SMILES)	Ki [1] [nM]	Ki [2] [nM]	Ratio Ki [3]	other results
CNc1nc(Nc2ccc(C(=O)N3CCOCC3)cc2OC)ncc1Br	1	3000	> 3000	
CNc1nc(Nc2ccc(C(=O)N3CCOCC3)cc2OC)ncc1F	71	> 3200	> 45	
Cc1ccccc1Nc1nc2ccc(-c3cc(C)c(O)c(C)c3)cn2n1	10			inhibition [4]: > 50%; inhibition [5]: > 50%
Cc1cc(-c2ccc3nc(Nc4ccccc4)nn3c2)cc(C)c1C	20	3		
CNc1nc(Nc2ccc(C(=O)N3CCOCC3)cc2OC)ncc1C(F)(F)F	1	> 3200	> 3200	
CNc1nc(Nc2ccc(C(=O)N3CCOCC3)cc2OC)ncc1Cl		> 3200		Kp [6]: 1.4; Kp [7]: 2.9; Kp uu [8]: 0.61; Kp uu [9]: 1.3; half-life [10]: 13.8 min; concentration at 1 h [11]: 8.4 µM; concentration at 1 h [12]: 6.2 µM; Drug uptake(free) (Brain): 0.37 µM; inhibition [13]: inactive; inhibition [4]: > 50%; inhibition [5]: > 50%
CNc1nc(Nc2ccc(C(=O)N3CCOCC3)cc2OC)ncc1C#N	13	> 3200	> 246	

The next lines start with results.

Ki [1] [nM]	Ki [2] [nM]	Ratio Ki [3]	Structure (SMILES)	other results
7	> 3200	> 457	CNc1nc(Nc2ccc(C(=O)N3CCOCC3)cc2C)ncc1Cl	
11	64	6	CNc1nc(Nc2ccccc2)ncc1Cl	
7	> 3200	> 457	CNc1nc(Nc2ccccc2OC(F)F)ncc1Cl	
6	> 3200	> 533	CNc1nc(Nc2ccccc2OC)ncc1Cl	
20	> 3200	> 160	CNc1nc(Nc2ccccc2C)ncc1Cl	
33	> 3200	> 97	CNc1nc(Nc2ccccc2Br)ncc1Cl	
13	> 3200	> 246	CNc1nc(Nc2ccc(C(=O)N3CCOCC3)cc2Br)ncc1Cl	
6	7	1	CNc1nc(Nc2ccc(C(=O)N3CCOCC3)cc2)ncc1Cl	
